In PubChem BioAssay AID2311 (NMMLSC, 2010):

Target: Regulator of G-protein signaling 19 (Homo sapiens) (UniProt P49795)
Experiment: analogs regulating RGS19 interaction with Gαo – biochemical, SAR compounds, multiplexed bead flow cytometry, SAR follow-up (AID 2311)
Conditions: Bead-bound RGS19 and AF488-Galphao binding; for Ki: measured here: Ki calculated from EC50
Outline: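 Material – Bead-immobilised biotinylated RGS19 in an RGS bead multiplex · Control set – DMSO wells and RGS-free bead controls · Timing – 30–90 min compound exposure at room temperature · Signal – high-throughput flow cytometry, median green fluorescence of RGS19-coated beads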

Sequence of Regulator of G-protein signaling 19 (Homo sapiens) (P49795 whole entry, looked up): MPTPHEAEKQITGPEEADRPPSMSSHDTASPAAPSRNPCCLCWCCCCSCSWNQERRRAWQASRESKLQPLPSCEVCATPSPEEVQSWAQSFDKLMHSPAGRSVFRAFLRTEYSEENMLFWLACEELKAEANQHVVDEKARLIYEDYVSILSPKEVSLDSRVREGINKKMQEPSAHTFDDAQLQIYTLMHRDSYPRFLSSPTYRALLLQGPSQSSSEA

SMILES | Ki [nM] | EC50 [nM]
O=C(Cc1csc(N2CCOCC2)n1)N/N=C/c1ccc(O)c(O)c1O | 750 | 
O=C(NCCCN1CCOCC1)c1sc2cc([N+](=O)[O-])ccc2c1Cl | 460 | 
CN=c1scc(C)n1/N=C/c1ccc(O)c(O)c1O | 200 | 
Cc1cccc(N2CCN(C(=O)COc3nsc4nc(C)cc(C)c34)CC2C)c1 (configuration not stated) | 550 | 
CCN=c1scc(C)n1/N=C/c1ccc(O)c(O)c1O | 350 | 
CCC(=O)NC(c1ccc(C)cc1)c1cc([N+](=O)[O-])c2cccnc2c1O (configuration not stated) | 1160 | 
CC1(C)OC(=O)C(=Cc2ccc(-c3ccc(S(N)(=O)=O)cc3)o2)C(=O)O1 | 230 | 

Molecules with a lower Ki, results first:

Ki [nM] | EC50 [nM] | SMILES
160 |  | COc1ccc(C2=CC(=O)C=CC2=O)cc1
10 |  | CC(=O)OCCCNc1cc(Sc2nc3ccccc3s2)c2nonc2c1[N+](=O)[O-]
110 |  | Cc1cc(Cl)ccc1N=c1ssnc1Cl
140 |  | CCOC(=O)c1sc(NC(=O)CSc2nnc(Cc3ccccc3)o2)c(C#N)c1C
30 |  | CN1CCN(C2=C(Cl)C(=O)C(c3cnc(N4CCCCC4)s3)=C(Cl)C2=O)CC1
90 |  | Cc1cccc(N2CCN(C(=O)Cn3sc4nc(C)cc(C)c4c3=O)CC2C)c1 (configuration not stated)
50 |  | Cc1[nH]n(-c2ccccc2)c(=S)c1C=NCCCN=Cc1c(C)[nH]n(-c2ccccc2)c1=S
80 |  | O=C1C(Cl)=C(N2CCCCC2)C(=O)C(Cl)=C1c1cnc(N2CCCCC2)s1
100 | 109 | NS(=O)(=O)c1ccc(N/N=C/c2ccc(O)c(O)c2O)c([N+](=O)[O-])c1
